From publication PMC7395490 (Proceedings of the National Academy of Sciences of the …, 2020)
Where “and” joins values, the source holds several entries; their conditions need not be identical. Identical values can stand only once. Entries after “also recorded” stand apart in the source; their conditions may differ. Like-named read-outs stand apart in the source and are kept apart here.

Assays:
[1] = test system: HCT116O MMR-deficient cells; details: cited from earlier work; for IC50: HCT116O MMR-deficient cells
HCT116 xenograft tumors [2] = assay: Survival rate and cause of death, efficacy experiment 1; assay type: in vivo, NSG mice
Summary of the method: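 HCT116 s.c. xenograft NSG mice received i.p. vehicle, test compound or platinum reference plus s.c. saline hydration; n = 10 to 13 per group. Mice were removed when found dead, when declining health required killing, or when tumor diameter exceeded 15 mm. Survival versus starting number gave Kaplan–Meier curves. ILS = (DaysT – DaysC)/DaysC against vehicle controls.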

[3] = Rhodium and platinum content of tissues after i.p. treatment; assay type: in vivo, NSG mice; details: Rh-PPO 1 mpk, oxaliplatin 7.5 mpk i.p.
HCT116 xenograft tumors [4] = assay: Efficacy experiment 1: tumor volume, i.p. dosing; assay type: in vivo, NSG mice; details: for tumor volumes at conclusion of study: day 28, Rh-PPO vs oxaliplatin 7.5 mpk i.p.
Summary of the method: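 NSG mice (23 to 34 g) were given 2.5 × 10^6 HCT116 cells in 100 μL McCoy's 5A with 10% FBS, s.c. in the right flank. At ~100 mm3 (11 to 12 d), mice were randomized (10 to 13/group). Test compound in saline was given i.p. three or four times weekly. Vehicle was 0.9% NaCl. Platinum reference in 5% dextrose was given i.p. twice weekly. Mice also received 2 mL s.c. saline twice weekly. Calipers twice weekly; TV = W2L/2.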

[5] = cited from earlier work
HCT116 xenograft tumors [6] = assay: Intratumoral efficacy experiment; assay type: in vivo, NSG mice; details: 1 mpk intratumoral
[7] = First mouse experiments exploring the administration route; assay type: in vivo
[8] = Stability in rat liver microsomes; assay type: in vitro ADME
[9] = Mouse body weights during i.p. treatment; assay type: in vivo, NSG mice; details: Rh-PPO treatment groups, both i.p. schedules
[10] = Histological analyses of collected tissues; assay type: in vivo, NSG mice; details: Rh-PPO-treated mice, i.p.
Aqueous solubility = assay type: physicochemical
Stability in rat plasma = assay type: in vitro ADME
NSG mice = assay: Maximum tolerated dose; assay type: in vivo; details: for start of notable symptoms of distress and inactivity: mice killed before end of 10-d study
Summary of the method: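 Weighed NSG mice received test compound dissolved in saline i.p. at 1, 2, 5 or 15 mpk, once daily for 10 consecutive days. Clinical observations and body weights were recorded daily. Surviving animals were killed with carbon dioxide at study end.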

[11] = Plasma pharmacokinetics after i.p. dose; assay type: in vivo, NSG mice; details: for AUC0–8 h / Cmax / t1/2: mouse plasma
Summary of the method: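 After the final i.p. dose (0.5 or 1 mpk) in xenograft-bearing NSG mice, blood was taken by cardiac puncture at 0.5, 1, 2, 4 and 8 h (three mice/group/time) into heparinized vials on ice. Plasma was spun at 15,000 × g, 5 min, RT, and stored at −80 °C. Proteins were precipitated with acetonitrile containing a rhodium-complex internal standard. Intact complex was measured by LC-MS/MS; AUC0–8 h came from the concentration curve.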

CRC cell lines = details: on average across CRC cell lines; cited from earlier work

Molecule: O=C1[O][Pt]2([NH][C@@H]3CCCC[C@H]3[NH]2)[O]C1=O [oxaliplatin, reference compound]
- IC50 [1]: 27.5 µM
- mouse deaths: found dead in cage (HCT116 xenograft tumors [2]; 7.5 mpk i.p.): 45.5%
- distribution of metal among organs [3]: platinum was distributed evenly
- tumor volumes at conclusion of study (HCT116 xenograft tumors [4]): statistically similar tumor volumes
- half-life [5]: 14.1 min

Molecule: [Rh(chrysi)(phen)(2-(pyridine-2-yl)propan-2-ol]Cl2 [Rh-PPO]
- toxicity of intratumoral administration (HCT116 xenograft tumors [6]): significant systemic toxicity; also recorded: unacceptably toxic
- tolerability of i.v. administration ([7]; 20 mpk i.v.): not well tolerated
- oral bioavailability ([7]; oral): zero oral bioavailability
- stability in rat liver microsomes [8]: up to 4 h
- IC50 [1]: 0.25 µM
- cytotoxicity toward HCT116O compared to HCT116N cells ([1]; MMR-deficient HCT116O vs matched MMR-proficient HCT116N): highly potent and selective cytotoxicity
- significant mouse weight loss (more than 15% of original body weight) [9]: neither treatment schedule resulted in significant mouse weight loss
- organ morphology (histology) [10]: normal organ morphology
- increase in life span (ILS) relative to vehicle (HCT116 xenograft tumors [2]; Rh-PPO 0.5/1 mpk, oxaliplatin 7.5 mpk i.p.): 12%
- mice killed due to poor health and inactivity (HCT116 xenograft tumors [2]; Rh-PPO 1 mpk, oxaliplatin 7.5 mpk i.p.): 10%
- mice that died due to tumors reaching maximum allowable size (15 mm) (HCT116 xenograft tumors [2]; both Rh-PPO treatment groups): 90%
- aqueous solubility (Aqueous solubility): high aqueous solubility
- distribution of metal among organs [3]: accumulation of rhodium most significantly in the liver
- stability in rat plasma (Stability in rat plasma): up to 4 h
- reduction in tumor volume relative to vehicle (HCT116 xenograft tumors [4]; Rh-PPO treatment groups (0.5 and 1 mpk i.p.), day 21, efficacy experiment 1): 25 ± 2.7% and 25%
- tumor volumes at conclusion of study (HCT116 xenograft tumors [4]): statistically similar tumor volumes
- body weight change in MTD study (NSG mice; 1, 2, 5 mpk i.p. daily): lost body weight in a dose-dependent manner
- clinical observations (NSG mice; 1 mpk i.p. daily for 10 d): only mild symptoms of distress; also recorded: tolerated over a 10-d period with minor indications of systemic toxicity
- start of notable symptoms of distress and inactivity (NSG mice; 2 mpk i.p. daily): 4 days
- start of notable symptoms of distress and inactivity (NSG mice; 5 mpk i.p. daily): 2 days
- AUC0–8 h ([11]; 0.5 mpk i.p.): 1.31 µM·h
- Cmax ([11]; 0.5 mpk i.p.): 450 nM
- t1/2 ([11]; 0.5 mpk i.p.): 1.11 h
- exposure level (Cmax) relative to in vitro cell IC50 of 250 nM ([11]; 1 mpk i.p.): ~2.5 fold
- AUC0–8 h ([11]; 1 mpk i.p.): 1.52 µM·h
- Cmax ([11]; 1 mpk i.p.): 650 nM
- t1/2 ([11]; 1 mpk i.p.): 1.79 h
- time to peak plasma concentration ([11]; i.p. dosing, 0.5 and 1 mpk): ≤ 30 min
- Cmax ([11]; read-out: maximum plasma concentration (Cmax), 1 mpk i.p.): 650 nM
- potency relative to cisplatin (CRC cell lines): five times more potent
